CRFBP-R2 block: antagonists of CRF-binding protein/CRF-R2 receptor complex | inhibition, % at 11.8 µM | AID 588475 | 350,000 tested, 0.59% active | HEK293 CRF-R2/CRF-BP, CRF-induced calcium fluorescence;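 active = inhibition of the ligand-induced calcium signal above about 50% at the single tested concentration, limit read from the data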
CRFR2-BP ag: agonists of human CRF-binding protein/CRF-R2 receptor complex; AID 588473; HEK293 CRF-R2/CRF-BP, calcium dye fluorescence (FLIPR); percent of saturating CRF peptide response; 350,000 tested, 0.46% active; activation, % at 13.2 µM;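 active = activation of at least 50%, plus an integration ratio under a set limit after plate pattern correction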;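 note: plate controls were neutral control wells without compound for no effect and CRF at EC100 for full effect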
Rpn11 inh: inhibitors of human proteasome Rpn11. O00487. human 26S proteasome, Ub4-pepOG fluorescence polarization; 20S core pre-blocked with epoxomicin. calls only at 20 µM. 360,000 tested, 0.59% active. AID 588493;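 active = inhibition at 20 µM, scaled to each plate's controls, above about 33%, limit read from the data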
CSN inh: CSN deneddylation inhibition. Q92905. Purified CSN, SCF-Nedd8-OG deneddylation, fluorescence polarization. inhibition, % at 12.5 µM. 360,000 tested, 0.38% active. AID 651999;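 active = pattern-corrected inhibition above about 35%, with an unprinted fluorescence ratio check between 0.5 and 1.5, limit read from the data, passing the limit was not always enough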;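 note: 0% = enzyme with substrate and 100% = substrate without enzyme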
Target sequence (Q92905 whole entry, looked up, one chain of several): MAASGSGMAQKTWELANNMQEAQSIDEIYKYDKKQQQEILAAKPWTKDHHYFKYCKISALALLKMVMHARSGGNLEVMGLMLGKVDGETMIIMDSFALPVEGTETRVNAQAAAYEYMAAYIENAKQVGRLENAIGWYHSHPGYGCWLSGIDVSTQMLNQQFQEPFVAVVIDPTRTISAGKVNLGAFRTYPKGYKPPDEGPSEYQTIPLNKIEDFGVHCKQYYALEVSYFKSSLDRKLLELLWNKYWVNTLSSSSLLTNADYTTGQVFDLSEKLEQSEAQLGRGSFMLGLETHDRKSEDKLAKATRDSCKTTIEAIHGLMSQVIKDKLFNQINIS
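test system = HEK293T-derived human Csn5 enzyme | amount = 0.24 nM Csn5 enzyme, final concentration | medium = Tris/NaCl/DTT buffer, pH 7.5 | schedule = 90 min reaction at room temperature | signal = FP | evaluation = inhibition of Csn5 cleavage, % | compound dosing = single dose of 12.5 µM compound with 0.25% DMSO | probe or stimulus = 10 nM SCFSkp2-Nedd8OG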
HNF4A DNA FP: change in binding of human HNF4 alpha to DNA; AID 1224865; P41235; activity change, % at 10 µM; 360,000 tested, 0.3% active; HNF4a-FITC DNA binding, fluorescence polarization, 1 h; in the data active = activity change above about 30%, passing the limit was not always enough
TPT1 inhibitor: inhibitors of Candida albicans tRNA 2'-phosphotransferase TPT1; 300,000 tested, 0.81% active; AID 1962; recombinant caTPT1, FP RNA substrate dephosphorylation; inhibition, % at 5 µM;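 active = inhibition above the mean of all tested compounds plus 3 SD, set per screening campaign, cut at about 24% in these data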;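 note: plate controls were DMSO alone for no effect and ferristatin control at 100 nM for full effect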
TPT1 inh confirm: TPT1 (C. albicans) inhibition, confirmation. inhibition, % at 5 µM. shares compounds with TPT1 inhibitor. 2,400 tested, 74% active. AID 2149. recombinant caTPT1, fluorescence polarization, RNase T1 coupled;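 active = inhibition above the primary screen limit, the mean inhibition of all tested compounds plus 3 SD, cut at about 25% in these data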
RNase T1 counter: RNase T1 inhibition in TPT1 counter-screen | RNase T1 cleavage, fluorescence polarization, 1536-well | shares compounds with TPT1 inhibitor | inhibition, % at 5 µM | 2,400 tested, 83% active;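 active = inhibition above the solvent-only control well mean plus 3 SD, limit set per screening run, cut at about 23% in these data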;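 note: plate controls were DMSO wells with enzyme for no effect and wells without RNase T1 for full effect; inhibitors block cleavage so intact labeled substrate keeps polarization high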
Target sequence (P00651 whole entry, looked up): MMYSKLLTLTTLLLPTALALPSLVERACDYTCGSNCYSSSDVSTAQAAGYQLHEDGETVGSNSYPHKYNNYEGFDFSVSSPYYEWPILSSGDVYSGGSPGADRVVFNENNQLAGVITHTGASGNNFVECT
Rpn11 confirm: Rpn11 inhibition confirmation, single concentration. shares compounds with Rpn11 inh. purified human 26S proteasome, Ub4-pepOG fluorescence polarization; proteasome pretreated with epoxomicin. inhibition, % at 20 µM. 1,900 tested, 29% active. AID 602318
MMP-2 counter: blocks human MMP-2, flagging nonselective RPN11 hits | shares compounds with Rpn11 inh | recombinant MMP-2, FRET peptide cleavage fluorescence | inhibition, % at 20 µM | 1,900 tested, 4% active | AID 602330;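 note: human MMP-2 activated beforehand with APMA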
Thrombin inh: blocks bovine thrombin, flagging nonselective RPN11 hits; AID 602333; shares compounds with Rpn11 inh; bovine thrombin cleavage of Ub4-pepOG, fluorescence polarization; inhibition, % at 20 µM; 1,900 tested, 13% active;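 active = mean inhibition at least 40% at 20 µM, or signal 3 deviations below plate average, so some actives read negative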;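 note: plate controls were thrombin with DMSO for no effect and buffer wells lacking thrombin for full effect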
The depositor's hits bear a star; i = inactive; nt = no result given; + = active, no number. Most compounds without a hit are left out; they make up all but 2.3% or so of the library. Cut-off read from the data, not from the text of the source, unless noted: active = inhibition above about 40%; inactive = the rest.

SMILES	CRFBP-R2 block	CRFR2-BP ag	Rpn11 inh	CSN inh	HNF4A DNA FP	TPT1 inhibitor	TPT1 inh confirm	RNase T1 counter	Rpn11 confirm	MMP-2 counter	Thrombin inh
C[C@]12CCC(=O)C=C1C=CC1C2CC[C@]2(C)C(=O)CCC12 (some centres undefined)	3	-1	i	-3	-1	nt	nt	nt	nt	nt	nt
CCN(CC)c1ccc(N=Cc2c(O)n(-c3cc(OC)ccc3OC)c(=O)[nH]c2=O)cc1	10	16	+	21	13	93*	76*	88*	46*	-9	42*
CCC(C)n1c(O)c(C=Nc2cccc(C(F)(F)F)c2)c(=O)[nH]c1=S (centres undefined)	-79	10	i	-1	1	6	nt	nt	nt	nt	nt
C=CCn1c(O)c(/C=N/NC(=O)c2ccncc2)c(=O)[nH]c1=O	2	0	i	1	2	5	nt	nt	nt	nt	nt
CN1CCN(c2c[nH]c(=O)[nH]c2=O)CC1	-6	1	i	0	4	-3	nt	nt	nt	nt	nt
COc1ccc(-n2c(/C=C/c3ccc(O)c(O)c3)nc3ccccc3c2=O)cc1	-5	3	+	24	20	36*	58*	61*	72*	3	53*
Cn1c(O)c(/C=N/NC(=O)c2ccncc2)c(=O)n(C)c1=S	2	11	+	22	14	116*	101*	111*	39	-39	20
CN1C2CCC1CC(OC(=O)c1cc(Cl)cc(Cl)c1)C2 (centres undefined)	-11	4	i	-3	-1	0	nt	nt	nt	nt	nt
CSCCC(c1nnnn1C1CCCC1)N1CCC(n2c(=O)[nH]c3ccccc32)CC1 (centres undefined)	nt	nt	i	-5	-2	nt	nt	nt	nt	nt	nt
COc1ccccc1-n1c(O)c(/C=C2\C=Nc3ccccc32)c(=O)[nH]c1=O	-33	2	+	4	1	29*	15	22*	6	1	0
COc1ccc(-c2ccc3c(c2)CN(C(=O)NC2CCCCC2)Cc2cnnn2-3)cc1	nt	nt	i	-8	4	nt	nt	nt	nt	nt	nt
Cn1cccc1CNCCc1ccc(F)cc1	1	0	i	-3	0	0	nt	nt	nt	nt	nt
C=CCn1c(O)c(/C=C2\C=Nc3ccccc32)c(=O)[nH]c1=O	-25	1	+	8	1	36*	13	21	14	-5	10
Cc1cc(/C=C2\C(=O)NC(=O)N(c3ccc(Cl)cc3)C2=O)c(C)n1-c1sc2c(c1C#N)CCCC2	-34	11	+	27	5	46*	19	28*	36	-16	24
CC1=Nc2ccccc2/C1=C/c1c(O)[nH]c(=O)[nH]c1=O	6	-2	i	5	2	3	nt	nt	nt	nt	nt
COc1ccc(CN2CCN(C(=O)COc3ccc4ccccc4c3)CC2)c(OC)c1	-21	2	i	-4	6	0	nt	nt	nt	nt	nt
COc1ccc(Cn2c(N)c(C(=O)NCc3ccco3)c3nc4ccccc4nc32)cc1OC	-25	3	+	57*	11	28*	7	12	-4	-37	-2
O=C1NC(=O)N(CCc2ccc(F)cc2)C(=O)/C1=C\C=C\c1ccccc1	-25	0	i	15	1	nt	nt	nt	nt	nt	nt

Screening data: PubChem, several laboratories
